Consider ten molecules from ChEMBL document CHEMBL1165888, “Synthesis and study of antiproliferative activity of novel thienopyrimidines on glioblastoma cells” (Eur J Med Chem, 2010).

The test relates to DBTRG-05MG. In words: Cytotoxicity against human DBTRG-05MG cells after 72 hrs by MTT assay. Format: functional, cell-based. In a few lines: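 DBTRG.05-MG cells were grown in RPMI 1640 with 10% heat-inactivated FCS at 37 °C and 5% CO₂. They were seeded at 6×10^3 per well, cultured 72 h, then exposed 72 h to serial dilutions in DMSO (≤1%, ≤200 μM). Viability was read by MTT (0.5 mg/mL, 37 °C), DMSO-solubilized, A570/630, as % of untreated wells. IC50 came from curves; triplicates, mean ± SD.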
For orientation: Tetrazolium assays rely on reduction of a dye to a coloured formazan, in cell work by metabolically active cells.
`c1ccc(Nc2ncnc3sc4c(c23)CCCC4)cc1` returned an IC50 of 585 µM.

Turning to `CN(C)c1ncnc2sc3ccccc3c12`, the half-maximal inhibitory concentration (IC50) came to 138 µM.

`CN(C)c1ncnc2sc3c(c12)CCCC3` displayed a concentration for half-maximal inhibition (IC50) of 149 µM.

Consider `c1ccc(Nc2ncnc3sc4ccccc4c23)cc1`, for which the 50% inhibitory concentration (IC50) was 109 µM.

For `Cc1ccccc1Nc1ncnc2sc3ccccc3c12`, 61.8 µM corresponded to half-maximal inhibition (IC50).

Consider `COc1ccccc1Nc1ncnc2sc3c(c12)CCCC3`, for which half-maximal inhibition (IC50) required 571 µM.

Molecule `COc1ccc(Nc2ncnc3sc4c(c23)CCCC4)cc1` returned an IC50 of 152 µM.

`COc1ccc(Nc2ncnc3sc4ccccc4c23)cc1` registered a concentration for half-maximal inhibition (IC50) of 117 µM.

For the molecule `Cc1ccccc1Nc1ncnc2sc3c(c12)CCCC3`, the half-inhibitory concentration (IC50) came out at 474 µM.

The molecule `COc1ccccc1Nc1ncnc2sc3ccccc3c12` gave an IC50 of 41.2 µM.

As a reminder, the IC50 is the concentration needed to halve the response being measured. A lower IC50 goes with greater potency in that assay.
